High-throughput results: PubChem, several laboratories
NALP3 yeast inh – blocks the NALP3 inflammasome reconstituted in yeast; Yeast reconstituted NLRP3/ASC/caspase-1, beta-gal luminescence, 24 h; inhibition, % at 10 µM; 330,000 tested, 0.39% active;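 active = inhibition of 50% or more; inactive = inhibition below 50%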;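 note: plate controls were induced DMSO wells for no effect and uninduced yeast grown without galactose for full effect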
PolyA inh – inhibitors of polyadenylation in S. cerevisiae | S. cerevisiae SKY197-pL101 polyadenylation reporter, beta-gal luminescence; efflux-impaired pdr1/pdr3 knockout yeast; score 100 = 6 SD above DMSO | activity score, % at 12 µM | 300,000 tested, 0.02% active;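 active = lowest replicate activity score at least 50, where 100 means six control SD above control mean; inconclusive = lowest score under 50 but half or more replicates reach 50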;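 note: yeast exposed to compound for 9 h at 30 °C; higher score means more reporter readthrough which indicates perturbed polyadenylation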
NALP1 inh – inhibitors of NALP1 inflammasome in yeast. S. cerevisiae NALP1/ASC/caspase-1 growth, X-gal OD620, 72 h. inhibition, % at 10 µM. 280,000 tested, 0.61% active. AID 2071; in the data active = inhibition mostly above about 24%, no sharp cut-off; inactive = mostly below about 32%
Lmaj promast – Leishmania major promastigote growth inhibition | Leishmania major promastigotes, resazurin fluorescence viability | inhibition, % at 10 µM | 200,000 tested, 9% active; in the data active = inhibition above about 50%;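 note: promastigotes grown with compound for 44 hours at 28 °C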
Calb FLC – affects C. albicans growth with fluconazole | C. albicans CaCi-2 + fluconazole, Alamar Blue growth, 48 h | growth inhibition, % (no concentration beside the values) | 300,000 tested, 0.57% active;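 active = growth inhibition above about 58% in most replicates, limit read from the data, passing the limit was not always enough; inconclusive = exactly half the replicates above a set limit; inactive = most replicates below a set limit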;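 note: all wells also contain fluconazole at 8 µg/ml as a sub-toxic cotreatment; 0% = median of DMSO wells and 100% = median of geldanamycin control wells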
T cruzi inh – blocks replication of Trypanosoma cruzi; T. cruzi beta-gal in NIH3T3, luminescence, 90 h; inhibition, % (concentration not given with the values); 300,000 tested, 1.4% active; AID 1885;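 active = mean inhibition across valid replicates above about 55%, limit read from the data; inconclusive = mean below that limit but half or more replicates reach it; inactive = mean below it, under half of replicates reach it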;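 note: signal also drops with host cell toxicity which is not excluded here; 0% = plate median of DMSO wells and 100% = zero luminescence signal; higher percent means less beta-gal luminescence so fewer parasites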
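System: mouse NIH/3T3 fibroblasts infected with β-gal-expressing T. cruzi Tulahuen C4 / Input: NIH/3T3 cells, 5,000 per well / Buffer or medium: Low-serum DMEM with 2% FBS / Probe or stimulus: 5000 reporter trypomastigotes per well / Schedule: ≥90 h infection period, 3 h prior cell attachment / Measured by: GalScreen luminescence, 60 min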
* = called active by the depositor; ? = inconclusive; . = no result given; ! = not confirmed by another sample. This is one part of a sample in which hits are shown more often than they occur.

SMILES	NALP3 yeast inh	PolyA inh	NALP1 inh	Lmaj promast	Calb FLC	T cruzi inh
Cc1ccccc1N1C(=O)CC(c2c[nH]c3ccccc23)C1=O (stereo not given)	10	-3	23*	-1	2	-5
N#Cc1ccsc1NC(=O)CN1CCN(Cc2ccccc2)CC1	2	16	7	3	0	49
NC(=S)N/N=C\c1c(OCc2ccccc2Cl)ccc2ccccc12	19	-14	-4	64*	34	.
COc1cc2c(cc1NC(=O)CSc1ccc(C)cc1)oc1ccccc12	9	3	23	0	-13	16
C(=C\c1ccccc1)/C=N/Nc1nc(N2CCOCC2)nc(N2CCOCC2)n1	8	2	-18	0	9	12
O=C(Cn1cnc2ccccc21)N/N=C/c1cccc([N+](=O)[O-])c1	14	10	11	1	-3	-4
Cc1ccc(NC(=O)c2cccc(S(=O)(=O)N3CCc4ccccc4C3)c2)nc1	3	-10	.	.	-6	16
Cc1ccccc1OCc1n(CC(=O)OC2CC(C)CCC2C(C)C)c2ccccc2[n+]1C (stereo not given)	14	3	15	101*	99*!	65*
COC(=O)c1ccccc1S(=O)(=O)NCc1nc2nc(C)cc(C)n2n1	13	18	-4	.	3	-18
O=C(COc1ccccc1[N+](=O)[O-])Nc1ccc(N2CCN(C(=O)c3cccs3)CC2)cc1	11	6	8	13	-4	25
CN1CCN(C(=O)NCC23CC4CC(CC(C4)C2)C3)CC1	31	12	3	0	-3	7
COc1ccc(CNC(=O)C(c2ccco2)N(C(=O)c2snc(C(N)=O)c2N)c2ccccc2OC)cc1 (stereo not given)	12	-21	-5	.	-3	16
CCOC(=O)/C(=N\Nc1ccc(C(C)=O)cc1)c1csc(Nc2ccccc2)n1	-16	-9	16	-4	-7	51
Cc1cccc(NC(=S)NC2CCCCCC2)c1C	16	-18	26	82*	-21	-10
COc1ccc(/C=N/NC(=O)c2ccc(CSc3nc(C)cc(C)n3)cc2)cc1O	11	-6	15	-8	-12	-11
N#C/C(=C\c1ccc(-c2ccccc2C(=O)O)o1)c1nc2ccccc2[nH]1	14	-12	7	.	3	-5
CS(=O)(=O)N(Cc1ccccc1)c1ccc(C(=O)N2CCN(c3cccc(Cl)c3)CC2)cc1	12	-8	2	73*	12	.
Cc1cc(C)c(OCCCON2C(=O)CCC2=O)c(Br)c1	16	10	-2	-5	0	-3
CN(CC(=O)Nc1ccc(N2CCOCC2)cc1)C(=O)CSc1ccc(Br)cc1	15	-5	15	.	-5	-2
COc1cc(/C=N/NC(=O)c2nc3ccccn3c2C)cc(OC)c1O	-6	?	16	-9	0	81*
CCN(CC)c1ccc(/C=N/NC(=O)c2cccc(S(=O)(=O)Nc3ccccc3OC)c2)c(O)c1	36	11	37	100*	-6	27
COc1ccc(S(=O)(=O)N2CCN(S(=O)(=O)c3ccc4c(c3)OCCO4)CC2)cc1C	8	16	12	61*	4	12
Cn1c(/C=N/c2nc3ccccc3[nH]2)nc2ccccc21	24	9	-1	100*	-7	.
O=S1(=O)CCOC[C@H](c2ccccc2)N1Cc1cccc(Cl)c1	22	-6	24	.	0	-3
CCCCC(=O)N(Cc1ccc2c(c1)OCO2)Cc1nc2ccccc2c(=O)[nH]1	14	-9	-11	-1	48	-9
SMILES	NALP3 yeast inh	PolyA inh	NALP1 inh	Lmaj promast	Calb FLC	T cruzi inh
CCOC(=O)C(=NCC1CCCO1)NNc1cc(Cl)ccc1Cl (stereo not given)	27	5	.	.	-10	-11
CCOC(=O)C1(CCOC)CCN(C(=O)Cc2ccc3ccccc3c2)CC1	13	-7	6	.	3	-10
CCS(=O)(=O)c1ncc(Cl)c(C(=O)Nc2ccc(C)cc2)n1	37	-3	9	.	2	79*
CCOc1ccc(-n2c(SCC(=O)Nc3ccc(OC)cc3)nc3c(c2=O)SCC3)cc1	-9	-31	8	-2	12	5
CCOCCOc1nc(C)cc(C)c1S(=O)(=O)c1ccccc1C	-4	1	6	11	-4	3
O=C(N(c1ccccc1)c1ccccc1)N(c1ccccc1)c1ccccc1	-2	12	16	.	1	7
CCN(CC)S(=O)(=O)c1ccc(N2CCOCC2)c(NC(=O)c2cc3ccccc3oc2=O)c1	19	-15	-18	.	-22	12
CCCn1c(-c2cccc(F)c2)nc2c1c(=O)[nH]c(=O)n2Cc1ccccc1	21	14	14	.	0	6
CCCCn1c(-c2ccccc2)cnc1SCC(=O)NCCc1ccc(OC)c(OC)c1	6	11	37	66*	-16	38
CCCCCCC(=O)Nc1nc(C)c(-c2csc(Nc3ccccc3OC)n2)s1	17	8	21	55*	-22	7
O=C(COC(=O)c1ccc2c(c1)OCO2)NC1CCCCC1	11	.	.	.	.	.
COc1ccc(C)cc1-n1nnnc1SCC(=O)Nc1cccnc1Cl	12	7	19	92*	3	-22
COc1cc(OC)cc(C(=O)N[C@H](C(=O)OCC(=O)Nc2ccc3c(c2)OCO3)C(C)C)c1	12	.	.	.	.	.
COc1ccccc1N/C(=N/S(=O)(=O)c1ccc(C)cc1)c1ccc(Cl)cc1	35	-23	8	100*	16	7
CCc1ccc(NC(=O)CSc2ccc(-c3cccnc3)nn2)cc1	21	10	10	.	0	1
Cc1cccc(N(C(=O)c2csnn2)C(C(=O)NC(C)(C)C)c2cccnc2)c1 (stereo not given)	-1	-4	-6	-2	4	-10
CC1CCCN(c2ccc(/C=C(\C#N)c3nn(-c4ccccc4)c(N)c3C#N)cc2[N+](=O)[O-])C1 (stereo not given)	11	-9	-5	96*	-7	51
O=S(=O)(NCCN1CCOCC1)c1cc(Cl)c(Cl)cc1Cl	21	-14	10	.	1	5
Cc1cc(C)n(CC(=O)N2CCCC(C(=O)c3cccc(OC(C)C)c3)C2)n1 (stereo not given)	18	-8	0	-3	-7	11
COc1cc(CNCCCN2CCOCC2)cc(Br)c1OCc1ccc(Cl)cc1	28	-6	10	100*	1	59*
O=C(CNC(=O)C1CCCCC1)NNC(=O)c1ccccc1Br	3	6	-6	.	18	-14
O=C(COc1ccc(F)cc1)Nc1cc(S(=O)(=O)N2CCCCC2)ccc1N1CCCCC1	14	3	.	.	-5	55*
CCN(CC)S(=O)(=O)c1ccc(C)c(NC(=S)N2CCN(Cc3ccc4c(c3)OCO4)CC2)c1	39	1	12	96*	-36	5
